# rCAG binder: binders of r(CAG) RNA repeats, primary screen, biochemical, fluorescence; r(CAG) RNA repeat, TO-PRO-1 dye displacement fluorescence; 1.3% of 370,000 active; AID 651821, 2012; inhibition, % at 3 µM;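 active = inhibition above the plate cutoff, the mean of all test compounds on that plate plus 3 SD, cut at about 35% in these data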;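 note: 0% = DMSO alone and 100% = 100 µM mitoxantrone as full dye displacement; higher means more dye released from RNA so lower well fluorescence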
# PRMT1 inh: PRMT1 methyltransferase inhibitors, primary screen, biochemical, fluorescence polarization; recombinant PRMT1, activity-based probe fluorescence polarization; inhibition, % at 2.79 µM; 1.3% of 370,000 active;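 active = inhibition above about 21% made by adding two undisclosed values, limit read from the data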
# ABHD4 inh: ABHD4 inhibitors, primary screen, biochemical, fluorescence polarization, mouse; 0.54% of 370,000 active; inhibition, % at 8.92 µM; AID 720543, 2013; purified mABHD4, FP-Rh probe fluorescence polarization;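 active = inhibition exceeding the mean over every tested compound plus 3 SD, cut at about 30% in these data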;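 note: 0% = plate median of compound wells and 100% = S159A mutant with DMSO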
# Target sequence (Q8VD66 whole entry, looked up): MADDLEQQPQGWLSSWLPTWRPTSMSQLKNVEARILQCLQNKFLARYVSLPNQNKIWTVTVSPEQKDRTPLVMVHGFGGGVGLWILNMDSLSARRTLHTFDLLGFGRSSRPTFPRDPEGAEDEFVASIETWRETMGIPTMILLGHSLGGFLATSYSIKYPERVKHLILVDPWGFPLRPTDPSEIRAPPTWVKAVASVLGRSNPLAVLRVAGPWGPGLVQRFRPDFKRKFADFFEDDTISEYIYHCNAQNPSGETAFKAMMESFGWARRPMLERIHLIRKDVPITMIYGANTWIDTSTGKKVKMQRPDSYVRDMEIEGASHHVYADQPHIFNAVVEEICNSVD
#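 system = mouse ABHD4 enzyme, wild type | medium = HEPES pH 7.0, NaCl, Pluronic buffer | also added = FP-Rh probe | incubation = Enzyme–compound pre-incubation 45 min, then probe 60 min, both 25 °C | technique = fluorescence polarization, excitation 525 nm, emission 598 nm, BODIPY TMR filters | controls = S159A mutant high control, sample median low control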
# TCR CD3 inh: inhibitors of human TCR-CD3 interaction, primary screen, biochemical, fluorescence, TAMRA-labeled TCR probe | T-cell receptor (TCR) | AID 651800, 2012 | inhibition, % at 9.4 µM | 0.37% of 360,000 active; in the data active = inhibition above about 19%;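 note: recombinant mutant TCR 2C K166C tagged with TAMRA read by polarization; 0% = receptor in buffer alone and 100% = receptor with positive control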
# SIAE primary: human SIAE inhibitors, primary screen, biochemical, fluorescence polarization, FP-Rh probe, 1536-well HTS. 0.69% of 370,000 active. inhibition, % at 9.66 µM. SIAE FP-Rh probe binding. AID 1053197, 2014. Sialate O-acetylesterase (Homo sapiens), Q9HAT2;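 active = inhibition above a cutoff: mean of compounds within the control limits plus 3 SD of those, cut at about 17% in these data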;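 note: 0% = plate median of compound wells and 100% = probe without SIAE protein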
# PRMT1 inh conf: PRMT1 methyltransferase inhibitors, confirmation, biochemical, fluorescence polarization, triplicate; shares compounds with PRMT1 inh; recombinant His-PRMT1, activity-based probe fluorescence polarization; inhibition, % at 2.79 µM; 42% of 3,300 active; AID 687036, 2013;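 active = mean inhibition across replicates above the hit cutoff derived for the earlier primary screen, cut at about 22% in these data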
# * hit, by the source's call; nt = not tested or not shown. Hits are enriched below; roughly 3.3% of the tested compounds scored in any of these assays.
SMILES,rCAG binder,PRMT1 inh,ABHD4 inh,TCR CD3 inh,SIAE primary,PRMT1 inh conf
CCN(CC)S(=O)(=O)c1ccc(C(=O)OCCN2C(=O)c3cccc4c(N5CCOCC5)ccc(c34)C2=O)cc1,-2,1,4,7,0,nt
O=[N+]([O-])c1ccc(C(=S)N2CCN(c3ccc(F)cc3)CC2)cc1,0,3,4,0,4,nt
O=C(c1ccoc1)N1CCN(c2cc(-c3ccco3)nc3cc(-c4ccco4)nn23)CC1,nt,34*,-9,nt,-9,-1
CC(C)Cn1c(-c2ccc(Br)cc2)c[nH]c1=S,0,41*,-9,0,1,21
Cc1ccc(-c2nc3s/c(=C\c4ccco4)c(=O)n3n2)cc1,25,28*,-2,12,-6,1
C[C@H]1[C@@H](OC(=O)Nc2cc(Cl)ccc2Cl)CC[C@@]23CCCN2C(=O)CCC[C@@H]13,nt,-5,4,nt,-3,nt
CC(=O)OCC1=C(C(=O)O)N2C(=O)C(NC(=O)COc3ccc(F)cc3)C2SC1 (stereo unspecified),21,37*,-2,6,1,48*
CCN(CC)CCCOc1nc(C)nc2c1oc1ccccc12,2,2,0,-2,-3,nt
CC1CCCCN1c1nc(-c2ccncc2)nc2ccccc12 (stereo unspecified),2,2,-18,-1,-3,nt
CCn1c(SCC(=O)c2ccccc2)nc2sc3c(c2c1=O)CCN(C)C3,7,55*,6,-2,-5,14
O=C(Nc1cccc(N2C(=O)C=CC2=O)c1)c1cccs1,18,86*,-15,5,-21,94*
COc1ccc(/C=C2\SC(=S)N(N3C(=O)CCC3=O)C2=O)cc1O,14,49*,5,-2,1,1
COC(=O)[C@]12C[C@H](CC(=O)NCc3ccc(OC)c(OC)c3)C(=O)N(Cc3ccc(Cl)cc3Cl)C1=C[C@H](C(C)(C)C)O[C@@H]2C,6,-1,-14,nt,-8,nt
CC(=O)OCC1=C(C(=O)O)N2C(=O)C(NC(=O)Cn3nc(C(F)F)c(Cl)c3C)C2SC1 (stereo unspecified),16,20,5,5,1,nt
COc1ccc(-c2cn(-c3ccc(C)c(C)c3)c(=S)[nH]2)cc1OC,15,31*,6,1,3,18
Oc1ccccc1-c1nc(NCC2CCCO2)c2ccccc2n1 (stereo unspecified),21,-2,1,12,2,nt
CCCCOCCCNC(=O)C[C@@H]1C(=O)N2CCCC3=C2[C@@]1(C(=O)OC)CCCC3,-3,-4,0,nt,2,nt
Cn1nnnc1Sc1ncnc2scc(-c3ccccc3C(F)(F)F)c12,-1,39*,-3,3,-2,14
c1cc(SSc2ccncc2)ccn1,0,87*,7,3,7,83*
COc1ccccc1C(=O)N1CCN(c2ccc(N3CCOCC3)nn2)CC1,-3,38*,6,-7,-3,-5
CN1CCC(CNC(=O)Nc2csc3ccccc23)CC1,2,42*,3,-8,2,-1
O=C(CSc1ccc(-c2ccco2)nn1)c1ccccc1,17,28*,19,0,10,10
CC(=O)Nc1ccc(SC(Sc2ccc(NC(C)=O)cc2)c2ccccc2)cc1,6,29*,-40,-5,-17,22*
O=C1CCC(=O)N1c1ccc(CSc2nc3ccccc3[nH]2)cc1,0,33*,-5,-4,-7,28*
N#Cc1ccc(C(C(=O)NC2CCCCC2)n2c(=O)c(-c3cc4ccccc4[nH]3)nc3ccccc32)cc1 (stereo unspecified),19,2,-14,-4,-17,nt

# Compound activity (PubChem BioAssay)
